# Measured values from ChEMBL document CHEMBL3352516, “Synthesis and biological evaluation of largazole analogues with modified surface recognition cap groups” (2014).
# The source made the active and inactive calls. No cut-off for these calls is given here.
# Experiments:
# [1] = target: T1, Protein deacetylase HDAC6 (Homo sapiens) (UniProt Q9UBN7); assay: Inhibition of human HDAC6 (unknown origin) at 0.01 to 5 uM using Fluor de Lys substrate fluorimetric assay
# T1 sequence (whole entry): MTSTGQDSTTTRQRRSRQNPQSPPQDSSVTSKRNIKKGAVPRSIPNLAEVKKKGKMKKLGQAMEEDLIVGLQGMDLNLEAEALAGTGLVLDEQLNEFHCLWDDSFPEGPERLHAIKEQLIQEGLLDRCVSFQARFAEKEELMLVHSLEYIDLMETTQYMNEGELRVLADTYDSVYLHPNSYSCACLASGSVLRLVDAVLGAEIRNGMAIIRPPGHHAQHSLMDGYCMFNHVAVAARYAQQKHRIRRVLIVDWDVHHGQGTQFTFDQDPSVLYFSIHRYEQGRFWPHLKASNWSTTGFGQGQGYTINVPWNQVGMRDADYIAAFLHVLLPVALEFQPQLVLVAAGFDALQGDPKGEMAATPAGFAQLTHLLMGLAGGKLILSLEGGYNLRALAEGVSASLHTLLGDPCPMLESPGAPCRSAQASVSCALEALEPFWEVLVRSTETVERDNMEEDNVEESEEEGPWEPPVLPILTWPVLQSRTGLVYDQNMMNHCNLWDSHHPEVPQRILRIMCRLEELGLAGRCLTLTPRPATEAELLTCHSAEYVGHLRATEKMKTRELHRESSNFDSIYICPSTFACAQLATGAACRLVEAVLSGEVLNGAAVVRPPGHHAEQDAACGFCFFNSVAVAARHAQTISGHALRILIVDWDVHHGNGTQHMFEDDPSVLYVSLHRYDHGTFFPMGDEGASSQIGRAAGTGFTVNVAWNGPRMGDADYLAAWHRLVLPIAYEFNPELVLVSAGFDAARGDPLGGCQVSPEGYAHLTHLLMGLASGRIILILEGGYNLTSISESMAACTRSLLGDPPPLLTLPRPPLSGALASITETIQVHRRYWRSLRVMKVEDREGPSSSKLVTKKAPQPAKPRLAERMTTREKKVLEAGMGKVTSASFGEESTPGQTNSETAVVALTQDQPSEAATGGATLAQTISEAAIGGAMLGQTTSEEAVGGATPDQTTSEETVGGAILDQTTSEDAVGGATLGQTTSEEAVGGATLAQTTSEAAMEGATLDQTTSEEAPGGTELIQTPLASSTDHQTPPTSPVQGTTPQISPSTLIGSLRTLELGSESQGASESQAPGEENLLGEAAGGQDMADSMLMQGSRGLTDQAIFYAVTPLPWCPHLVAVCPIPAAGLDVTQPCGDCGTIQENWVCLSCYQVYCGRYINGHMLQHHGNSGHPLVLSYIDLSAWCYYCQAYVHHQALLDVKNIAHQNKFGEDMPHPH
# Procedure, shortened: (§1)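 Recombinant HDAC6 incubated 1 h with inhibitor (0–5 μM) and class II-specific Fluor de Lys substrate, then developer added and fluorescence read. Compound with substrate and developer but no enzyme served as interference control. Three experiments, each in triplicate.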
# [2] = target: Histone deacetylase 1 (Homo sapiens) (UniProt Q13547); assay: Inhibition of human HDAC1 (unknown origin) at 1 uM using Fluor de Lys substrate fluorimetric assay
# Sequence of Histone deacetylase 1 (Homo sapiens) (Q13547 whole entry): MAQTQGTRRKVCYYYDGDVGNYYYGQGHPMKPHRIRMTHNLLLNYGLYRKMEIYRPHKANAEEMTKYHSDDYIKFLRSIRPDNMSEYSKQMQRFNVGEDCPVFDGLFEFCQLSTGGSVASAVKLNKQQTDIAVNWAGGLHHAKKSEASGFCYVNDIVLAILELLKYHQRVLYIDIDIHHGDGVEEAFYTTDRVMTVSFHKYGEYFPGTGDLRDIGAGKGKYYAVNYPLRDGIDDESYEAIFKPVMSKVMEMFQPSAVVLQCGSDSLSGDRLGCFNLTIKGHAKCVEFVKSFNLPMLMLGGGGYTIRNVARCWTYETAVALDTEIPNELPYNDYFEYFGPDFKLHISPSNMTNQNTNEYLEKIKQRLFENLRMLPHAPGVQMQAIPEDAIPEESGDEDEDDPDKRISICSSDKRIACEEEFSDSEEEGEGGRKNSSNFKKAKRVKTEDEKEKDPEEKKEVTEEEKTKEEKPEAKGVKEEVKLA
# Procedure, shortened: (§2)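 Recombinant HDAC1 incubated 1 h with inhibitor (0–1 μM) and class I-specific Fluor de Lys substrate, then developer added and fluorescence read. Compound with substrate and developer but no enzyme served as interference control. Three experiments, each in triplicate.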
# [3] = target: Histone deacetylase 1 (Homo sapiens) (UniProt Q13547); assay: Inhibition of human HDAC1 (unknown origin) at 0.1 uM using Fluor de Lys substrate fluorimetric assay; procedure, shortened: as §2
# [4] = target: T1, Protein deacetylase HDAC6 (Homo sapiens); assay: Inhibition of human HDAC6 (unknown origin) at 5 uM using Fluor de Lys substrate fluorimetric assay
# Procedure, shortened: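 Recombinant HDAC6 from a fluorimetric kit, with a substrate specific for class II activity. Enzyme, inhibitor (0–5 μM) and Fluor de Lys substrate incubated 1 h, then developer added before the fluorescence read. Compound-only controls without enzyme, with substrate and developer, checked for signal interference. Three independent experiments, each in triplicate.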
# [5] = target: T2, Histone deacetylase (Homo sapiens) (UniProt Q13547+O15379+Q9UBN7+Q92769+Q9UQL6+Q8WUI4+Q9BY41+Q96DB2+P56524+Q9UKV0+Q969S8); assay: Inhibition of human HDAC in human HCT116 cells assessed as global histone H3 lysine-9 acetylation levels at 0.01 to 1 uM after 24 hrs by Western blotting method; type: cell-based; conditions: HCT-116
# Procedure, shortened: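 HCT116 cells treated 24 h with 10 nM, 100 nM or 1 μM compound, or DMSO. Western blot probed with anti-acetyl-H3 primary antibody and β-actin as loading control. Detection by dye-conjugated secondary antibodies on an infrared scanner.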
# [6] = target: Histone deacetylase 1 (Homo sapiens) (UniProt Q13547); assay: Inhibition of human HDAC1 (unknown origin) at 0.01 to 1 uM using Fluor de Lys substrate fluorimetric assay
# HCT-116 [7] = assay: Growth inhibition of human HCT116 cells at 5 uM after 96 hrs by MTS assay; type: functional, cell-based
# Procedure, shortened: (§3)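 HCT116 colorectal cells seeded at 3×10⁴ cells/well in quadruplicate, attached overnight, then medium replaced with compound-containing medium; 96 h at 37 °C, 5% CO₂. CellTiter 96 One Solution MTS added, 1.5 h at 37 °C, absorbance at 490 nm. Two experiments, each with 4 replicates, mean with SEM; GI50 taken from growth curves.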
# [8] = Growth inhibition of human HCT116 cells after 96 hrs by MTS assay; type: functional; conditions: HCT-116, 96 h; procedure, shortened: as §3
# HCT-116 [9] = assay: Inhibition of cell proliferation of human HCT116 cells at […] after 96 hrs by MTS assay; type: functional, cell-based
# Procedure, shortened: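 HCT116 colorectal cells seeded at 3×10⁴ cells/well in quadruplicate, left to attach overnight, then given fresh medium with compound for 96 h at 37 °C, 5% CO₂. MTS reagent added for 1.5 h, absorbance read at 490 nm. Mean of two experiments, each with 4 replicates.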
# [10] = target: T1, Protein deacetylase HDAC6 (Homo sapiens); assay: Inhibition of human HDAC6 (unknown origin) at 1 uM using Fluor de Lys substrate fluorimetric assay; procedure, shortened: as §1
# [11] = target: T2, Histone deacetylase (Homo sapiens); conditions: HCT-116, 1 uM
Compound,inhibition [1],inhibition [2] [%],inhibition [3],inhibition [4] [%],inhibition [5],inhibition [6],growth inhibition (GI) (HCT-116 [7]),GI50 [8] [µM],inhibition (HCT-116 [9]),inhibition [10] [%],inhibition [11]
CCCCCCCC(=O)SCC/C=C/[C@@H]1CC(=O)NCc2nc(cs2)C2=N[C@@](C)(CS2)C(=O)N[C@@H](C(C)C)C(=O)O1,Active,> 90,15%,75,Active,Active,–,–,–,–,–
CCCCCCCC(=O)SCC/C=C/[C@@H]1CC(=O)NCc2nc(cs2)C2=N[C@@](C)(CS2)C(=O)N[C@H](Cc2cccc3ccccc23)C(=O)O1,inactive,< 15,–,–,inactive,–,inactive,–,–,–,–
C=CC[C@@H]1NC(=O)[C@]2(C)CSC(=N2)c2csc(n2)CNC(=O)C[C@@H](/C=C/CCSC(=O)CCCCCCC)OC1=O,–,> 90,inactive,55,Active,Active,–,0.01,inactive,50,–
CCCCCCCC(=O)SCC/C=C/[C@@H]1CC(=O)NCc2nc(cs2)C2=N[C@@](C)(CS2)C(=O)N[C@@H](Cc2cccc3ccccc23)C(=O)O1,–,> 90,15%,50,Active,Active,–,0.056,inactive,50,–
CCCCCCCC(=O)SCC/C=C/[C@@H]1CC(=O)NCc2nc(cs2)C2=N[C@](C)(CS2)C(=O)N[C@@H](C(C)C)C(=O)O1,–,< 15,–,–,inactive,–,inactive,–,–,–,Active
